HCV NS3 hel inh: HCV NS3 helicase inhibition; NS3 helicase DNA unwinding, Cy5 molecular beacon fluorescence; inhibition, % at 10.9 µM; 290,000 tested, 0.56% active; AID 1800;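 active means inhibition above the mean of all tested compounds plus 3 SD, set per campaign, cut at about 35% in these data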;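 further: 0% = DMSO wells and 100% = thioflavine S control wells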
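assay system = NS3 helicase fragment of HCV | buffer or medium = MOPS pH 6.5, MgCl2, DTT, Tween20, BSA | timing = 60 min unwinding reaction at 25 °C after ATP addition | signal = Cy5 beacon fluorescence read at start and 1 h | read-out basis = % inhibition of unwinding | control set = low DMSO, high thioflavine S at 110 µM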
DNA FID counter-1: fluorescent intercalator displacement, NS3 helicase counter-screen; DNA fluorescent intercalator displacement, fluorescence; inhibition, % at 7.9 µM; 290,000 tested, 0.17% active;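 further: 0% = vehicle and 100% = reference compound; higher means more ethidium bromide displaced from hairpin DNA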
MEKK3 PB1 HTS: raises or lowers MEK5 binding to the human MEKK3 PB1 domain; bead-based flow cytometry, Alexa488-MEK5 binding to MEKK3; actives lie on both sides; 0 = blocked by unlabeled MEK5, 100 = vehicle; binding response (% of control), % at 10 µM; 290,000 tested, 1.4% active;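 active means binding response more than 3 SD above or below the average of its plate-row segment, actives on both sides; inconclusive means wells at one plate position flagged as instrument error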;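 further: Alexa488 bead fluorescence after subtracting the streptavidin-only scavenger bead signal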
Target sequence (Q99759 whole entry, looked up, the tested form may be a part): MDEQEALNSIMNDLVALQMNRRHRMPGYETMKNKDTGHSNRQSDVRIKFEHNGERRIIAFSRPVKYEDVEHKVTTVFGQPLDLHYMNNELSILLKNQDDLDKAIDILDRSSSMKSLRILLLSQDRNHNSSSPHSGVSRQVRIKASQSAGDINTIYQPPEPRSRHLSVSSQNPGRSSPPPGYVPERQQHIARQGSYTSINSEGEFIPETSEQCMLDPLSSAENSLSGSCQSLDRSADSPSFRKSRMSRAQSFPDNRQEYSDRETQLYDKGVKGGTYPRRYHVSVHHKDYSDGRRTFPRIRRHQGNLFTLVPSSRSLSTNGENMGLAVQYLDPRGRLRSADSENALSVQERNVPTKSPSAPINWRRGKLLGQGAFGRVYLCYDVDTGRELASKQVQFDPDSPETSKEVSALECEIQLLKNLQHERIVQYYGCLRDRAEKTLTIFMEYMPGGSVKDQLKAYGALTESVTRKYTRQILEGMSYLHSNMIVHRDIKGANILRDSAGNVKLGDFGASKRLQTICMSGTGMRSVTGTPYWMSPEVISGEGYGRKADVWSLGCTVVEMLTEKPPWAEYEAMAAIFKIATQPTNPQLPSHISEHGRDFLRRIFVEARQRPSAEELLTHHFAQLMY
MEKK2 mut-MEK5: signal of MEK5 binding to mutant human MEKK2 PB1 domain; bead flow cytometry, Alexa488-MEK5 binding to MEKK2 mutant; percent response, % at 10 µM; 290,000 tested, 0.35% active; AID 1530; in the data active means percent response above about 24%, passing the limit was not always enough
T cruzi repl: blocks replication of Trypanosoma cruzi; inhibition, % (no concentration beside the values); T. cruzi beta-gal in NIH3T3, luminescence, 90 h; 300,000 tested, 1.4% active; AID 1885;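 active means mean inhibition across valid replicates above about 55%, limit read from the data; inconclusive means mean below that limit but half or more replicates reach it; inactive means mean below it, under half of replicates reach it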;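 further: signal also drops with host cell toxicity which is not excluded here; 0% = plate median of DMSO wells and 100% = zero luminescence signal; higher percent means less beta-gal luminescence so fewer parasites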
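Test system: β-gal T. cruzi (Tulahuen C4) inside NIH/3T3 cells / Quantity: 5,000 cells/well / Measured by: luminescence from GalScreen with 0.05% NP40, read after 60 min / Medium: DMEM plus 2% FBS / Measure: parasite load inhibition, % / Reagent: Tulahuen C4 trypomastigotes, 5000/well / Schedule: co-culture of at least 90 h after 3 h attachment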
MEKK2wt PB1 HTS: raises or lowers MEK5 binding to wildtype human MEKK2 PB1 domain | 290,000 tested, 1.1% active | AID 1531 | binding response (% of control), % at 10 µM | bead flow cytometry, Alexa488-MEK5 binding to MEKK2 WT; actives lie on both sides | Q9Y2U5; in the data active means binding response below about 67% or above about 130%; inconclusive means no clear call, values can overlap the other calls; inactive means in between
NS3 helicase cf: confirmation of Hepatitis C virus NS3 helicase inhibitors. shares compounds with HCV NS3 hel inh. NS3 helicase DNA unwinding, Cy5 molecular beacon fluorescence. inhibition, % at 10.9 µM. 1,600 tested, 31% active;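 active means inhibition above the mean of all tested compounds plus 3 SD, cutoff set per campaign, cut at about 36% in these data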
DNA FID counter-2: intercalator displacement, NS3 helicase counter-screen | AID 1945 | 1,600 tested, 4% active | inhibition, % at 7.9 µM | DNA fluorescent intercalator displacement, fluorescence | shares compounds with HCV NS3 hel inh;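 further: 0% = vehicle and 100% = reference compound; higher means more displacement of ethidium bromide from the DNA hairpin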
DNA FID DR: displaces fluorescent intercalator from DNA, HCV helicase counter-screen. shares compounds with HCV NS3 hel inh. fluorescent intercalator displacement from DNA, fluorescence. IC50, µM. 120 tested, under 10 active; call rule not given here
An asterisk follows results filed as active; ? = inconclusive; · = not tested or not shown. A selection: hits, their analogues and other compounds. The true share with any hit is near 4.1%. Unless noted, no stated cut-off is given here; in the data, active means inhibition above about 37%; inactive means the rest.

SMILES	HCV NS3 hel inh	DNA FID counter-1	MEKK3 PB1 HTS	MEKK2 mut-MEK5	T cruzi repl	MEKK2wt PB1 HTS	NS3 helicase cf	DNA FID counter-2	others
COC(=O)[C@]1(CC(C)C)N[C@H](c2ccc(-c3ccc(Cl)c(Cl)c3)cc2)[C@@H]2C(=O)N(C)C(=O)[C@@H]21	·	·	·	·	17	·	·	·
COc1cc(/C=C2\SC(=Nc3ccccc3)N(CCc3c[nH]c4ccccc34)C2=O)ccc1OC(C)C(=O)O (stereo not drawn)	0	-14	125	0	-4	101	·	·
Oc1c(Cl)cc(Cl)cc1/C=C/c1ccc2cccc(O)c2n1	10	-6	100	-2	-41	97	·	·
CCCCCCSc1ccc(-c2nc3ccc(C)cn3c2NCc2ccccc2)cc1	·	·	·	·	13	·	·	·
Nc1nc(-c2ccco2)c(-c2ccco2)s1	49*	5	94	-4	3	93	-16	18
CCOc1ccc(/C=C/C(=O)c2cc(Br)ccc(=O)c2O)cc1	59*	-23	101	1	·	96	77*	5	DNA FID DR=>79
CCCCC(=O)Nc1ccc(N2CCN(C(=O)c3ccco3)CC2)cc1	6	-20	99	5	-2	102	·	·
COc1cc(/C=C2/C(=O)NN(c3cccc(Cl)c3)C2=O)cc(OC)c1O	46*	-14	100	6	0	100	51*	14
CCCCOc1ccc(C2C(C(=O)c3ccc(C)o3)=C(O)C(=O)N2Cc2ccco2)cc1 (stereo not drawn)	69*	-46	100	5	-9	101	135*	-49	DNA FID DR=>79
CSc1ncc(Cl)c(C(=O)NCc2cccnc2)n1	0	-8	103	0	-2	104	·	·
O=C(O)CCCCCCCCCCCc1ccccc1	38*	-26	107	4	-15	90	70*	-37
Cc1cc(F)ccc1S(=O)(=O)Nc1ncnc2sc3c(c12)CCC3	39*	-28	99	-3	-14	93	14	-12
Cc1cc2cc(C(c3nnnn3Cc3ccco3)N3CCc4ccccc4C3)c(=O)[nH]c2cc1C (stereo not drawn)	39*	-16	104	3	18	94	64*	-3	DNA FID DR=>79
NS(=O)(=O)c1ccc(NC(=O)CN2C(=O)c3ccccc3C2=O)cc1	8	0	104	5	-2	100	·	·
Clc1ccccc1Cn1c(/C=C/c2ccco2)nc2ccccc21	52*	-20	106	2	20	104	11	-23
O=C(O)CN1C(=O)/C(=C/c2cccc(Cl)c2)Oc2ccccc21	54*	-9	107	7	-10	110	59*	-14
COc1ccc(-c2noc3c2-c2nc(-c4cccc(C)c4)sc2CC3)cc1	-4	-20	102	-9	-11	96	·	·
CCCCC(=O)NC(=S)Nc1cc(C(=O)O)ccc1Cl	55*	-12	104	4	7	101	-17	1
CC(C(=O)Nc1ccccc1)N(C)CCOc1ccc(Br)cc1 (stereo not drawn)	-9	-4	102	-6	25	101	·	·
CCOC(=O)CC(=O)CSc1ccc2nnc(-c3ccc(F)cc3)n2n1	38*	-16	99	3	-22	101	-8	-2
CC(C)NC[C@@H](O)c1ccc(O)c(O)c1	1	1	85	-2	0	101	·	·
Cc1cc2c(c(=O)n1Cc1cccnc1)C(c1ccccc1)C(C#N)=C(N)O2 (stereo not drawn)	4	-2	98	0	-23	101	·	·
COCCn1c(=O)[nH]c2cc(C(=O)NCCc3ccc(OC)c(OC)c3)ccc2c1=O	-6	-20	93	-3	-8	91	·	·
CCOC(=O)Cc1cc(=O)n2[nH]cc(-c3ccc(Cl)cc3)c2n1	64*	-12	100	-10	-1	83	84*	13
CCCCCn1c(C)c2c(OCC)cccc(=O)c2c1C	54*	-29	99	8	32	102	-5	-27
SMILES	HCV NS3 hel inh	DNA FID counter-1	MEKK3 PB1 HTS	MEKK2 mut-MEK5	T cruzi repl	MEKK2wt PB1 HTS	NS3 helicase cf	DNA FID counter-2	others
CC(=O)c1ccc2c(c1)C1C=CCC1C(C(=O)O)N2 (stereo not drawn)	51*	-13	93	-14	·	81	90*	1
CNC(C)C#Cc1ccc2sc3cccc(OC)c3c(=O)c2c1 (stereo not drawn)	39*	-18	100	14	26	100	19	7
COc1cccc(C(=O)OCCNC(=O)c2cccnc2)c1	-9	3	102	-1	5	106	·	·
COc1ccc(C)cc1S(=O)(=O)n1c([N+](=O)[O-])cnc1C	-9	6	100	-1	-4	104	·	·
CCc1ccc(OCC(=O)O/N=C(\N)Cc2ccc([N+](=O)[O-])cc2)cc1	-17	-3	102	-2	25	98	·	·
Cc1ccc(CN(C)C(=O)CCc2nc3sc4c(c3c(=O)[nH]2)CCCC4)o1	2	-15	98	-5	-1	93	·	·
COc1ccc(C2CC(=O)C(CS(=O)(=O)c3ccccc3)C(=O)C2)cc1 (stereo not drawn)	43*	-11	107	-2	-4	93	-5	-36
Fc1ccc(-n2cc(-c3ccccc3)[n+]3c2SCC3)cc1	4	-2	94	-1	4	98	·	·
COc1cc(/C=N/Nc2ccc(Cl)c(C(=O)O)c2)ccc1OCC(=O)N1C(C)CCCC1C (stereo not drawn)	45*	-31	96	-5	-10	94	70*	-9
Cc1[nH]c(C)c(S(=O)(=O)N(Cc2ccccc2)C(C)(C)C)c1C(=O)N1CCCC1	38*	-27	99	-6	3	98	-10	-33
CSCCC(NS(=O)(=O)c1ccccc1F)C(=O)NCCCn1nc(C)cc1C (stereo not drawn)	·	·	·	·	-7	·	·	·

Assay outcomes from PubChem.
